Laboratory results as given in ChEMBL document CHEMBL1649384, “Synthesis and antiproliferative activity of novel symmetrical alkylthio- and alkylseleno-imidocarbamates” (Eur J Med Chem, 2011).

Key:
MCF7 = assay: Cytotoxicity against human MCF7 cells after 72 hrs by MTT assay; format: functional; conditions: MCF7, 72 h
Outline: (§1)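 Cells seeded per well: Hep-G2 1×10⁴, HT-29 4×10³, K-562 4×10³, MCF-7 1.2×10⁴, MCF-10A 7×10³, PC-3 2×10³. MCF-10A were grown in supplemented MEBM at 37 °C, 5% CO₂. Five concentrations were tested between 0.01 and 100, with 72 h exposure. Formazan was read by A590. GI₅₀ was taken relative to untreated controls, from at least three independent experiments.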

HT-29 [1] = assay: Cytotoxicity against human HT-29 cells after 72 hrs by MTT assay; format: functional; conditions: HT-29, 72 h; for CC50: read-out: LC50 (the source's name); outline: as §1
K562 = assay: Cytotoxicity against human K562 cells after 72 hrs by MTT assay; format: functional; conditions: K562, 72 h; for CC50: read-out: LC50 (the source's name); outline: as §1
HepG2 = assay: Cytotoxicity against human HepG2 cells after 72 hrs by MTT assay; format: functional; conditions: HepG2, 72 h; for CC50: read-out: LC50 (the source's name); outline: as §1
PC-3 [2] = assay: Cytotoxicity against human PC3 cells after 72 hrs by MTT assay; format: functional; conditions: PC-3, 72 h; for CC50: read-out: LC50 (the source's name); outline: as §1
[3] = Cytotoxicity against human MCF10A cells after 72 hrs by MTT assay; format: cell-based, MCF-10A; conditions: for GI50 at 72 h: MCF10A cells; for LC50 / TGI: mcf-10a, 72 h; outline: as §1
PC-3 [4] = assay: Cytotoxicity against human PC3 cells after 72 hrs by CV method; format: functional; conditions: PC-3, 72 h
Outline: (§2)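 Crystal violet check of the MTT data: eight concentrations between 0.01 and 100, with 72 h exposure. Cells were fixed in 4% formaldehyde for at least 20 min, then stained with 0.1% crystal violet for 30 min. GI₅₀ is the concentration halving growth relative to untreated controls.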

HT-29 [5] = assay: Cytotoxicity against human HT-29 cells after 72 hrs by CV method; format: functional; conditions: HT-29, 72 h; outline: as §2

| Structure (SMILES) | GI50 (MCF7) [µM] | LC50 (MCF7) [µM] | TGI (MCF7) [µM] | GI50 (HT-29 [1]) [µM] | TGI (HT-29 [1]) [µM] | CC50 (HT-29 [1]) [µM] | GI50 (K562) [µM] | TGI (K562) [µM] | CC50 (K562) [µM] | GI50 (HepG2) [µM] | TGI (HepG2) [µM] | CC50 (HepG2) [µM] | GI50 (PC-3 [2]) [µM] | TGI (PC-3 [2]) [µM] | CC50 (PC-3 [2]) [µM] | GI50 at 72 h [3] [µM] | LC50 [3] [µM] | TGI [3] [µM] | GI50 (PC-3 [4]) [µM] | GI50 (HT-29 [5]) [µM] |
| --- | --- | --- | --- | --- | --- | --- | --- | --- | --- | --- | --- | --- | --- | --- | --- | --- | --- | --- | --- | --- |
| C[Se]/C(=N\C(=O)c1csc([N+](=O)[O-])c1)NC(=O)c1csc([N+](=O)[O-])c1 | 0.00076 | > 100 | 28.1 | 0.00063 | > 100 | > 100 | 4.98 | > 100 | > 100 | 0.62 | 1.55 | 10 | 0.1 | 7.09 | > 100 | 1.95 | 7.53 | 4.74 | 0.11 | 7.1 |
| C[Se]/C(=N\C(=O)c1ccco1)NC(=O)c1ccco1 | 0.03 | > 100 | 88.9 | 5e-05 | > 100 | > 100 | 8.78 | > 100 | > 100 | 0.76 | 8.66 | > 100 | 0.36 | 56.7 | > 100 | 5.94 | 98.07 | 40.16 | 0.16 | 1 |
| CS/C(=N\C(=O)c1csc([N+](=O)[O-])c1)NC(=O)c1csc([N+](=O)[O-])c1 | 44.6 | > 100 | 78.1 | 51.8 | > 100 | > 100 | 56.9 | 98.7 | > 100 | 63.4 | > 100 | > 100 | 41.5 | 82.5 | > 100 | 1.55 | 75.14 | 21.35 |  |  |
| C[Se]/C(=N\C(=O)c1cc(-c2ccccc2)nc2ccccc12)NC(=O)c1cc(-c2ccccc2)nc2ccccc12 | 0.49 | > 100 | 7.52 | 0.46 | 90.7 | 90.7 | 5.8 | 30.6 | 73 | 4.54 | 10.1 | 65.4 | 3.97 | 40.2 | > 100 | 0.71 | 76.9 | 20.05 | 3.72 | 0.85 |
| O=C(/N=C(/NC(=O)c1cccs1)[Se]Cc1ccccc1)c1cccs1 | 72.5 | > 100 | > 100 | 55.1 | > 100 | > 100 | 29.5 | 58.5 | 87.4 | 34.7 | 58.1 | 81.5 | 49.9 | > 100 | > 100 | 72.5 | > 100 | > 100 |  |  |
| CS/C(=N\C(=O)c1cccs1)NC(=O)c1cccs1 | 44.5 | > 100 | 89 | 77.9 | > 100 | > 100 | 72.6 | > 100 | > 100 | > 100 | > 100 | > 100 | 39 | 98.2 | > 100 | 19.7 | 90.5 | 55.1 |  |  |
| C[Se]/C(=N\C(=O)c1ccno1)NC(=O)c1ccno1 | 9e-05 | > 100 | 57.5 | 0.00079 | > 100 | > 100 | 0.87 | 45.6 | > 100 | 0.51 | 9.35 | > 100 | 0.09 | 39.3 | > 100 | 2.89 | 63.94 | 15.41 | 0.03 | 4.9 |
| CS/C(=N\C(=O)c1cc2ccccc2s1)NC(=O)c1cc2ccccc2s1 | 9.51 | 78.5 | 43.4 | 16.8 | 88.2 | 88.2 | 34.7 | 66.6 | 98.6 | 15.8 | 53 | 75.8 | 8.58 | 39.4 | 72.5 | 0.02 | 54.56 | 5.6 |  |  |
| CS/C(=N\C(=O)c1cnc2ccccc2c1)NC(=O)c1cnc2ccccc2c1 | 23.9 | > 100 | > 100 | > 100 | > 100 | > 100 | 65.8 | > 100 | > 100 | 57.6 | > 100 | > 100 | 76.3 | > 100 | > 100 | 0.5 | 82.19 | 42.17 |  |  |
| CS/C(=N\C(=O)c1sccc1Cl)NC(=O)c1sccc1Cl | 10.3 | > 100 | 57.1 | 35.6 | > 100 | > 100 | 37 | 78.9 | > 100 | 65.2 | > 100 | > 100 | 24.7 | 57.4 | 90.1 | 0.09 | 64.11 | 23.72 |  |  |
| C[Se]/C(=N\C(=O)c1ccc2c(c1)OCO2)NC(=O)c1ccc2c(c1)OCO2 | 0.99 | > 100 | 52.8 | 0.53 | > 100 | > 100 | 9.23 | 46.3 | 85.2 | 5.84 | 23.6 | 73.1 | 4.24 | 36.8 | > 100 | 5.58 | > 100 | 45.97 |  |  |
| C[Se]/C(=N\C(=O)c1sccc1Cl)NC(=O)c1sccc1Cl | 0.3 | > 100 | 31.2 | 0.0049 | > 100 | > 100 | 4.81 | 28.5 | 90 | 0.69 | 4.02 | 8.67 | 0.97 | 7.03 | > 100 | 3.16 | 7.82 | 5.49 | 0.24 | 0.0059 |
| O=C(/N=C(/NC(=O)c1c2ccccc2nc2ccccc12)[Se]Cc1ccccc1)c1c2ccccc2nc2ccccc12 | 53.7 | > 100 | 88.1 | 26.9 | > 100 | > 100 | 9.6 | 44.5 | 80.7 | 30.4 | 64.5 | 98.5 | 42.3 | 77.4 | > 100 | 53.7 | > 100 | 88.14 |  |  |
| CS/C(=N\C(=O)c1c2ccccc2nc2ccccc12)NC(=O)c1c2ccccc2nc2ccccc12 | 27.7 | > 100 | > 100 | 69.2 | > 100 | > 100 | 45 | 76 | > 100 | 90.2 | > 100 | > 100 | 51.1 | 87.3 | > 100 | 1 | > 100 | > 100 |  |  |
